Active and inactive are the calls of the source. No cut-off for these calls is given here.
Experiments:
Assay type in all cases: cell-based
[1] = target: T1, von Hippel-Lindau disease tumor suppressor/Bromodomain-containing protein 4 (Homo sapiens) (UniProt O60885+P40337); assay: PROTAC activity at BRD4/VHL E3 ligase in human DLD-1 cells assessed as decrease in MYC protein expression at 5 to 10 uM for 24 hrs by Western blot analysis; details: dose 5-10 µM
How it was run: (§1)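 Eight CRC lines exposed 24 h to PROTAC at 5 or 10 µM (stocks 2 mM in DMSO, diluted in PBS or medium). Lysis in RIPA with protease/phosphatase inhibitors and 2.5 mmol/l DTT; 15 µg protein on 10% SDS-PAGE, semi-dry transfer to nitrocellulose. Anti-BRD4 or anti-MYC at 1:1,000 overnight at 4 °C; GAPDH or β-actin loading control; chemiluminescence.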

[2] = target: T1, von Hippel-Lindau disease tumor suppressor/Bromodomain-containing protein 4 (Homo sapiens); assay: PROTAC activity at BRD4/VHL E3 ligase in human LS174T cells assessed as decrease in MYC protein expression at 5 to 10 uM for 24 hrs by Western blot analysis; details: dose 5-10 µM
How it was run: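 Eight CRC lines, including LS174t (RPMI 1640) and SW480 (DMEM/HamsF12), all with 10% FCS, were treated with PROTAC at 5 and 10 µM. BRD4 and MYC proteins were detected by immunoblot (RIPA lysate, 15 µg, 10% gel, primary 1:1,000 overnight at 4 °C), with GAPDH/β-actin as loading control.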

[3] = target: T2, Protein cereblon/Bromodomain-containing protein 4 (Homo sapiens) (UniProt O60885+Q96SW2); assay: PROTAC activity at BRD4/Cereblon in human LS174T cells assessed as BRD4 mRNA level at 500 to 1000 nM for 24 hrs by RT-qPCR analysis; details: dose 500-1000 nM
T2 sequence (Q96SW2 whole entry, looked up, other chains not shown): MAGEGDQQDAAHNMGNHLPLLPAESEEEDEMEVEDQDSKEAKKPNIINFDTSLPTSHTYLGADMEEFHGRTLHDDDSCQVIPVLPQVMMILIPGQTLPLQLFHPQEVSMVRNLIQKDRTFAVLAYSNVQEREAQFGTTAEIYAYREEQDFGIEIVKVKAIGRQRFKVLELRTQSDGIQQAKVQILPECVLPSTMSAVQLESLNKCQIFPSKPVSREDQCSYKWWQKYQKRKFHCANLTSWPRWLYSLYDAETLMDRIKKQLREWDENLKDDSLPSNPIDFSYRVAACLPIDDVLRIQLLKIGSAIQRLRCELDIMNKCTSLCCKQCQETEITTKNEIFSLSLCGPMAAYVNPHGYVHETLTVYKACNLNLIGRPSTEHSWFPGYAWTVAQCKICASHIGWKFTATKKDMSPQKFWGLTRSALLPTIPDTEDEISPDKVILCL
How it was run: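 Total RNA from 10^6 cells after 24 h treatment, Trizol-extracted and integrity-checked. 0.7 µg reverse transcribed, then SYBR-type qPCR: 95 °C 5 min, 40 cycles of 95 °C 15 s/60 °C 60 s. Melting curves checked. MYC or BRD4 normalised to PPIA and ACTB by ΔΔCq. At least three experiments; means ± SD.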

[4] = target: T2, Protein cereblon/Bromodomain-containing protein 4 (Homo sapiens); assay: PROTAC activity at BRD4/Cereblon in human LS174T cells assessed as BRD4 protein expression at 500 nM for 2 hrs and measured 22 hrs after washout by Western blot analysis
How it was run: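 LS174t cells exposed 2 h to PROTAC; for washout, medium replaced and cells collected 22 h later. BRD4 by immunoblot (15 µg lysate, 10% SDS-PAGE, anti-BRD4 1:1,000 overnight at 4 °C, GAPDH/β-actin control).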

[5] = target: T2, Protein cereblon/Bromodomain-containing protein 4 (Homo sapiens); assay: PROTAC activity at BRD4/Cereblon in human LS174T cells assessed as decrease in MYC protein expression at […] for 24 hrs by Western blot analysis
How it was run: (§2)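 Cells treated 24 h across 1 nM–10 µM range (fibroblasts at 500/1000 nM). Immunoblot: RIPA lysate with 2.5 mmol/l DTT, 15 µg per lane on 10% SDS-PAGE, nitrocellulose, 5% milk block 1 h. BRD4 or MYC primary 1:1,000 overnight at 4 °C, HRP secondary 1:10,000 for 60 min; GAPDH/β-actin loading control; ECL detection.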

[6] = target: T2, Protein cereblon/Bromodomain-containing protein 4 (Homo sapiens); assay: PROTAC activity at BRD4/Cereblon in human fibroblast cells assessed as decrease in BRD4 protein degradation at 500 to 1000 nM for 24 hrs by Western blot analysis; details: dose 500-1000 nM; how it was run: as §2
[7] = target: T2, Protein cereblon/Bromodomain-containing protein 4 (Homo sapiens); assay: PROTAC activity at BRD4/Cereblon in human COLO 320 cells assessed as decrease in BRD4 protein degradation at 5 to 10 uM for 24 hrs by Western blot analysis; details: dose 5-10 µM; how it was run: as §1
[8] = target: T2, Protein cereblon/Bromodomain-containing protein 4 (Homo sapiens); assay: PROTAC activity at BRD4/Cereblon in human HCT116 p53+/+ cells assessed as decrease in BRD4 protein degradation at 5 to 10 uM for 24 hrs by Western blot analysis; details: HCT-116, dose 5-10 µM; how it was run: as §1
[9] = target: T2, Protein cereblon/Bromodomain-containing protein 4 (Homo sapiens); assay: PROTAC activity at BRD4/Cereblon in human HCT116 p53-/- cells assessed as decrease in BRD4 protein degradation at 5 to 10 uM for 24 hrs by Western blot analysis; details: HCT-116, dose 5-10 µM; how it was run: as §1
[10] = target: T2, Protein cereblon/Bromodomain-containing protein 4 (Homo sapiens); assay: PROTAC activity at BRD4/Cereblon in human LS174T cells assessed as decrease in BRD4 protein degradation at 5 to 10 uM for 24 hrs by Western blot analysis; details: dose 5-10 µM; how it was run: as §1
[11] = target: T2, Protein cereblon/Bromodomain-containing protein 4 (Homo sapiens); assay: PROTAC activity at BRD4/Cereblon in human COLO 320 cells assessed as decrease in MYC protein expression at 5 to 10 uM for 24 hrs by Western blot analysis; details: dose 5-10 µM; how it was run: as §1
[12] = target: T2, Protein cereblon/Bromodomain-containing protein 4 (Homo sapiens); assay: PROTAC activity at BRD4/Cereblon in human DLD-1 cells assessed as decrease in MYC protein expression at 5 to 10 uM for 24 hrs by Western blot analysis; details: dose 5-10 µM; how it was run: as §1
[13] = target: T2, Protein cereblon/Bromodomain-containing protein 4 (Homo sapiens); assay: PROTAC activity at BRD4/Cereblon in human HCT116 p53-/- cells assessed as decrease in MYC protein expression at 5 to 10 uM for 24 hrs by Western blot analysis; details: HCT-116, dose 5-10 µM; how it was run: as §1
[14] = target: T2, Protein cereblon/Bromodomain-containing protein 4 (Homo sapiens); assay: PROTAC activity at BRD4/Cereblon in human SW480 cells assessed as decrease in MYC protein expression at 5 to 10 uM for 24 hrs by Western blot analysis; details: dose 5-10 µM; how it was run: as §1

T1 sequence (P40337 whole entry, looked up, other chains not shown): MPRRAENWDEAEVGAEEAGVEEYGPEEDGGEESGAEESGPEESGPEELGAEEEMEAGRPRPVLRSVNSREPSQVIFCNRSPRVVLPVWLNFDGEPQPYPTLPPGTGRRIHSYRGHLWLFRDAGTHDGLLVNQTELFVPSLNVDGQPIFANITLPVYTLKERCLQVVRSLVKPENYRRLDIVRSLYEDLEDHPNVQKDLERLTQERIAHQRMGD

Cc1ncsc1-c1ccc(CNC(=O)[C@@H]2C[C@@H](O)CN2C(=O)[C@@H](NC(=O)COCCOCCOCCNC(=O)C[C@@H]2N=C(c3ccc(Cl)cc3)c3c(sc(C)c3C)-n3c(C)nnc32)C(C)(C)C)cc1
Activity [1]: inactive | Activity [2]: Active

Cc1sc2c(c1C)C(c1ccc(Cl)cc1)=N[C@@H](CC(=O)NCCCCNC(=O)COc1cccc3c1C(=O)N(C1CCC(=O)NC1=O)C3=O)c1nnc(C)n1-2 (some centres undefined)
Activity [3]: inactive | Activity [4]: inactive | Activity [5]: Active | Activity [6]: Active | Activity [7]: Active | Activity [8]: Active | Activity [9]: Active | Activity [10]: Active | Activity [11]: Active | Activity [12]: Active | Activity [13]: Active | Activity [14]: inactive

— ChEMBL document CHEMBL5712087, “Targeting bromodomain-containing protein 4 (BRD4) inhibits MYC expression in colorectal cancer cells” (Neoplasia, 2019)
